Experimental data taken from ChEMBL document CHEMBL1122081, “2-(Aminomethyl)phenols, a new class of saluretic agents. 4. Effects of oxygen and/or nitrogen substitution” (J Med Chem, 1982).

What was measured:
Conditions in all cases: in vivo
Rattus norvegicus [1] = species: Rattus norvegicus; test: Saluretic property (excretion of Na+ in rat); format: ADME, organism-based
In short: (§1)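 Rats dosed orally; urinary Na+ excretion (microequiv) scored per dose level. Each score is the geometric mean of three animals per cage, with three cages per dose.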

Rattus norvegicus [2] = test: Saluretic property was estimated by the excretion of Na+ in rat administered orally; microequiv of Na+ at 16.5 mg/kg […]; format: ADME, organism-based; design: dose 16.5 mg/kg; in short: as §1
Rattus norvegicus [3] = test: Saluretic property (excretion of Na+ in rat after PO dosing); format: ADME, organism-based; in short: as §1
Rattus norvegicus [4] = test: Saluretic property was estimated by the excretion of Na+ in rat administered orally; microequiv of Na+ at 5 mg/kg […]; format: ADME, organism-based; design: dose 5 mg/kg; in short: as §1
Canis familiaris [5] = test: Saluretic property was estimated by the excretion of Na+ in dog administered intravenously; microequiv of Na+/min at 5 mg/kg iv stat, 100-249; format: ADME, organism-based, Canis lupus familiaris; design: dose 5 mg/kg, route intravenous
In short: (§2)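 Dogs of 15-20 kg were given a single stat intravenous dose of 5 mg/kg and Na+ excretion was measured in microequiv/min. The score is the average of two dogs, or three where designated.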

Rattus norvegicus [6] = test: Saluretic property was estimated by the excretion of Na+ in rat administered orally; microequiv of Na+ at 1 mg/kg […]; format: ADME, organism-based; design: dose 1 mg/kg; in short: as §1
Canis familiaris [7] = test: Saluretic property was estimated by the excretion of Na+ in dog administered intravenously; microequiv of Na+/min at 5 mg/kg iv stat, […]; format: ADME, organism-based, Canis lupus familiaris; design: dose 5 mg/kg, route intravenous; in short: as §2
Canis familiaris [8] = test: Saluretic property was estimated by the excretion of Na+ in dog administered intravenously; microequiv of Na+/min at 5 mg/kg iv stat, 250-399; format: ADME, organism-based, Canis lupus familiaris; design: dose 5 mg/kg, route intravenous; in short: as §2
Canis familiaris [9] = test: Saluretic property was estimated by the excretion of Na+ in dog administered intravenously; microequiv of Na+/min at 5 mg/kg iv stat, 0-99; format: ADME, organism-based, Canis lupus familiaris; design: dose 5 mg/kg, route intravenous; in short: as §2
Rattus norvegicus [10] = test: Saluretic property was estimated by the excretion of Na+ in rat administered orally; microequiv of Na+ at 81 mg/kg […]; format: ADME, organism-based; design: dose 81 mg/kg; in short: as §1
Rattus norvegicus [11] = test: Saluretic property was estimated by the excretion of Na+ in rat administered orally; microequiv of Na+ at 50 mg/kg […]; format: ADME, organism-based; design: dose 50 mg/kg; in short: as §1
Canis familiaris [12] = test: Saluretic property was estimated by the excretion of Na+ in dog administered intravenously; microequiv of Na+/min at 5 mg/kg iv stat, 600-799; format: ADME, organism-based, Canis lupus familiaris; design: dose 5 mg/kg, route intravenous; in short: as §2
Canis familiaris [13] = test: Saluretic property was estimated by the excretion of Na+ in dog administered intravenously; microequiv of Na+/min at 5 mg/kg iv stat, 800-899; format: ADME, organism-based, Canis lupus familiaris; design: dose 5 mg/kg, route intravenous; in short: as §2
Canis familiaris [14] = test: Saluretic property was estimated by the excretion of Na+ in dog administered intravenously; microequiv of Na+/min at 5 mg/kg iv stat, >900; format: ADME, organism-based, Canis lupus familiaris; design: dose 5 mg/kg, route intravenous; in short: as §2
Canis familiaris [15] = test: Saluretic property was estimated by the excretion of Na+ in dog administered intravenously; microequiv of Na+/min at 5 mg/kg iv stat, 400-599; format: ADME, organism-based, Canis lupus familiaris; design: dose 5 mg/kg, route intravenous; in short: as §2

SMILES | Saluretic potency (Rattus norvegicus [1]) [u equiv] | Saluretic potency (Rattus norvegicus [2]) [u equiv] | Saluretic potency (Rattus norvegicus [3]) | Saluretic potency (Canis familiaris [9]) [u equiv min-1] | also measured
CC(C)(C)c1cc(I)c(O)c(CNS(=O)(=O)O)c1 | 1.5 | 0.5 | 1.2 u equiv |  | Saluretic potency (Rattus norvegicus [4]): 0.3 u equiv
CC(C)(C)c1cc(I)c(OCC(N)=O)c(CN)c1.Cl | < 0.3 |  | < 0.2 u equiv |  | Saluretic potency (Canis familiaris [5]): 100 u equiv min-1
Oc1c(Cl)cc(Cl)c(Cl)c1CN1CCOCC1 | < 0.3 |  | < 0.2 u equiv |  | Saluretic potency (Canis familiaris [5]): 100 u equiv min-1
CNCc1cc(C(C)(C)C)cc(I)c1O |  | 3.3 | 3.6 u equiv |  | Saluretic potency (Rattus norvegicus [6]): 0.7 u equiv; Saluretic potency (Canis familiaris [7]): 250 u equiv min-1; Saluretic potency (Rattus norvegicus [4]): 2.6 u equiv
CC(C)(C)c1cc(Cl)c(O)c(/C=N/N=C(/N)S)c1 | < 0.3 |  | < 0.2 u equiv |  | Saluretic potency (Canis familiaris [5]): 100 u equiv min-1
O=C(NCc1c(O)c(Cl)cc(Cl)c1Cl)C(Cl)(Cl)Cl | < 0.3 |  | < 0.2 u equiv |  | Saluretic potency (Canis familiaris [8]): 400 u equiv min-1
O=CNCc1c(O)c(Cl)cc(Cl)c1Cl | < 0.3 |  | < 0.2 u equiv | 0 | 
CC(C)(C)c1cc(I)c(O)c(CNC2=NCCC2)c1.Cl | < 0.3 |  | < 0.2 u equiv |  | 
CC(C)(C)c1cc(I)c(OS(=O)(=O)O)c(CN)c1 | 2.9 | 1.4 | 2.4 u equiv |  | Saluretic potency (Rattus norvegicus [4]): 0.5 u equiv
CCOC(=O)COc1c(I)cc(C(C)(C)C)cc1CN.Cl |  |  |  |  | Saluretic potency (Rattus norvegicus [10]): < 0.3 u equiv; Saluretic potency (Canis familiaris [5]): 100 u equiv min-1; Saluretic potency (Rattus norvegicus [11]): < 0.2 u equiv
CC(C)(C)c1cc(Cl)c(O)c(/C=N/N=C(N)N)c1 | < 0.3 |  | < 0.2 u equiv |  | Saluretic potency (Canis familiaris [5]): 100 u equiv min-1
CCCCNCc1cc(C(C)(C)C)cc(I)c1O.Cl |  | 2.7 | 3.3 u equiv |  | Saluretic potency (Canis familiaris [12]): 600 u equiv min-1; Saluretic potency (Rattus norvegicus [4]): 1.4 u equiv
CN(Cc1c(O)c(Cl)cc(Cl)c1Cl)CC1CCCO1 (centres undefined) | < 0.3 |  | < 0.2 u equiv |  | Saluretic potency (Canis familiaris [8]): 250 u equiv min-1
CC(C)(C)c1cc(I)c(O)c(CNC2=NCCS2)c1 | < 0.3 |  | < 0.2 u equiv |  | 
CC(C)(C)c1cc(I)c(OS(C)(=O)=O)c(CN)c1.Cl | < 0.3 |  | < 0.2 u equiv |  | 
CC(C)(C)OC(=O)NCc1cc(C(C)(C)C)cc(I)c1O | < 0.3 |  | < 0.2 u equiv |  | 
CC(C)(C)c1cc(Cl)c(O)c(C[n+]2ccc(N)cc2)c1.[Cl-] |  |  |  | 0 | 
CC(C)(C)c1cc(I)c(O)c(C[N+](C)(C)C)c1.[I-] | < 0.3 |  | 0.2 u equiv | 0 | 
CC(C)(C)c1cc(I)c(O)c(CNC2CCCCC2)c1.Cl | < 0.3 |  | < 0.2 u equiv |  | 
CN1CCN(Cc2cc(C(C)(C)C)cc(Cl)c2O)CC1.Cl | < 0.3 |  | < 0.2 u equiv | 0 | 
CN(C)Cc1cc(C(C)(C)C)cc(I)c1O |  | 2.7 | 3.3 u equiv | 0 | Saluretic potency (Rattus norvegicus [4]): 1.4 u equiv
Oc1c(Cl)cc(Cl)c(Cl)c1CN1CCCCC1 | < 0.3 |  | < 0.2 u equiv | 0 | 
NCC(=O)NCc1c(O)c(Cl)cc(Cl)c1Cl | < 0.3 |  | < 0.2 u equiv min-1 |  | Saluretic potency (Canis familiaris [5]): 100 u equiv min-1
CC(C)(C)c1cc(I)c(O)c(CNCCN)c1.Cl | 1.5 | 0.5 | 1.2 u equiv | 0 | Saluretic potency (Rattus norvegicus [4]): 0.3 u equiv

SMILES | Saluretic potency (Rattus norvegicus [1]) [u equiv] | Saluretic potency (Rattus norvegicus [2]) [u equiv] | Saluretic potency (Rattus norvegicus [3]) | Saluretic potency (Canis familiaris [9]) [u equiv min-1] | also measured
CC(C)(C)c1cc(I)c(O)c(CNC2=NCCN2)c1 | < 0.3 |  | < 0.2 u equiv | 0 | 
CC(C)(C)c1cc(Cl)c(O)c(C[n+]2ccccc2)c1.[Cl-] | < 0.3 |  | < 0.2 u equiv | 0 | 
CN(C)S(=O)(=O)Oc1c(I)cc(C(C)(C)C)cc1CN.Cl | 2.4 | 0.6 | 1.8 u equiv |  | Saluretic potency (Rattus norvegicus [4]): 0.4 u equiv
COc1c(I)cc(C(C)(C)C)cc1C[N+](C)(C)C.[I-] |  |  |  | 0 | 
Cl.NCc1c(O)c(Cl)cc(Cl)c1Cl | 2.9 | 1.4 | 2.4 u equiv |  | Saluretic potency (Canis familiaris [13]): 800 u equiv min-1; Saluretic potency (Rattus norvegicus [4]): 0.5 u equiv
CC(C)(C)c1cc(I)c(OS(=O)(=O)c2ccccc2)c(CN)c1.Cl | 2.4 | 0.6 | 1.8 u equiv |  | Saluretic potency (Rattus norvegicus [4]): 0.4 u equiv
O=C(CCl)NCc1c(O)c(Cl)cc(Cl)c1Cl | 1.5 | 0.5 | 1.2 u equiv | 0 | Saluretic potency (Rattus norvegicus [4]): 0.3 u equiv
CC(C)(C)c1cc(I)c(O)c(Cn2cnnn2)c1 | < 0.3 |  | < 0.2 u equiv |  | Saluretic potency (Canis familiaris [5]): 100 u equiv min-1
O=C(NCc1c(O)c(Cl)cc(Cl)c1Cl)C(F)(F)F | 2.4 | 0.6 | 1.8 u equiv |  | Saluretic potency (Rattus norvegicus [4]): 0.4 u equiv
COc1c(Cl)cc(Cl)c(Cl)c1CN.Cl | < 0.3 |  | < 0.2 u equiv | 0 | 
CCN(CC)C(=O)COc1c(I)cc(C(C)(C)C)cc1CN.Cl | < 0.3 |  | < 0.2 u equiv | 0 | 
CC(C)(C)c1cc(I)c(O)c(CN)c1.Cl |  | 4.2 | 3.9 u equiv |  | Saluretic potency (Canis familiaris [14]): > 900 u equiv min-1; Saluretic potency (Rattus norvegicus [6]): 2.1 u equiv; Saluretic potency (Rattus norvegicus [4]): 3.6 u equiv
CCNS(=O)(=O)Oc1c(I)cc(C(C)(C)C)cc1CN.Cl | 2.9 | 1.4 | 2.4 u equiv |  | Saluretic potency (Rattus norvegicus [4]): 0.5 u equiv; Saluretic potency (Canis familiaris [15]): 400 u equiv min-1
CC(C)(C)c1cc(I)c(O)c(CNC2=NCCO2)c1 | < 0.3 |  | < 0.2 u equiv |  | 
CC(C)(C)c1cc(I)c(O)c(CN=C(N)N)c1 | < 0.3 |  | < 0.2 u equiv |  | 
COc1c(I)cc(C(C)(C)C)cc1CN.Cl | < 0.3 |  | < 0.2 u equiv | 0 | 
CC(C)(C)c1cc(I)c2c(c1)CNS(=O)(=O)O2 | < 0.3 |  | < 0.2 u equiv |  | 
CC(C)(C)c1cc(Cl)c2c(c1)CNC(=O)CO2 | < 0.3 |  | < 0.2 u equiv |  | 
CC(C)(C)c1cc(Cl)c(O)c(CN)c1.Cl |  | 4.2 | 3.9 u equiv |  | Saluretic potency (Canis familiaris [14]): > 900 u equiv min-1; Saluretic potency (Rattus norvegicus [6]): 2.1 u equiv; Saluretic potency (Rattus norvegicus [4]): 3.6 u equiv
CC(C)(C)c1cc(Cl)c2c(c1)CNCCO2.Cl | < 0.3 |  | < 0.2 u equiv | 0 | 
CC(C)(C)c1cc(I)c(O)c(CNC(N)=O)c1 | < 0.3 |  | < 0.2 u equiv | 0 | 
CC(C)(C)c1cc(I)c2c(c1)CNC(=O)O2 | 0.9 | 0.4 | 0.7 u equiv |  | 
CC(C)(C)c1cc(Cl)c(O)c(CNS(N)(=O)=O)c1 | < 0.3 |  | < 0.2 u equiv | 0 | 
